Experimental data published in ChEMBL document CHEMBL1123258 (J Med Chem, 1986).
Converted amounts (≈) assume the structure as drawn. “And” between values parts separate entries of the source, which are not always exact repeats. Equal entries are not always repeated.

Tests used:
[1] = Compound was evaluated for the overall absorbance loss at pH of 4; type: ADME; conditions: pH 4
In short: (§1)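 Stock solutions at 0.6 mg/mL in CH3CN (or CH3OH) were diluted 1:1 with phosphate buffer (pH 7), citrate buffer (pH 4) or 0.1 N HCl-KCl (pH 2). They were held at 23 °C for 22 h, then analysed by reverse-phase HPLC in 0.1 M NaH2PO4-CH3CN (75:25) with 254 nm absorbance. Each value is the amount detected at that time divided by the total detected at start.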

[2] = Compound was evaluated for the percentage of hydrolysis product formed at pH of 4; type: ADME; conditions: pH 4; in short: as §1
[3] = Compound was evaluated for its stability after 22 hr in solution at pH of 2; type: physicochemical; conditions: pH 2, read-out: Recovery; in short: as §1
[4] = Compound was evaluated for the overall absorbance loss at pH of 2; type: ADME; conditions: pH 2; in short: as §1
[5] = Compound was evaluated for its stability after 22 hr in solution at pH of 4; type: physicochemical; conditions: pH 4, read-out: Recovery; in short: as §1
[6] = Compound was evaluated for the overall absorbance loss at pH of 7; type: ADME; conditions: pH 7; in short: as §1
[7] = Compound was evaluated for the percentage of hydrolysis product formed at pH of 7; type: ADME; conditions: pH 7; in short: as §1
[8] = Compound was evaluated for its stability after 22 hr in solution at pH of 7; type: physicochemical; conditions: pH 7, read-out: Recovery; in short: as §1
[9] = Compound was evaluated for the percentage of hydrolysis product formed at pH of 2; type: ADME; conditions: pH 2; in short: as §1
L1210 [10] = assay: Compound was evaluated for the inhibition of RNA synthesis in leukemia L1210 cells; type: functional; conditions: Mus musculus, read-out: ED50 (the source's name)
In short: (§2)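 Actively growing L1210 cells exposed to drug for 3 h; drug dissolved first in Me₂SO, final 1% Me₂SO. Read-out is incorporation of [³H]thymidine into DNA or [³H]uridine into RNA. ED50 is the concentration giving 50% inhibition.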

[11] = Compound was evaluated for the change in Tm of isolated helical DNA in solution; type: ADME
In short: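 Thermal denaturation of calf thymus DNA, 5.2 × 10⁻⁵ M (P), with drug at 5.2 × 10⁻⁶ M, in 0.01 M phosphate buffer pH 7 with EDTA and 5% Me₂SO. ΔTm = Tm of DNA–drug complex minus Tm of DNA alone.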

HeLa [12] = assay: (§3) Compound was evaluated for the inhibition of colony formation in HeLa cells; type: functional, Mus musculus; conditions: Homo sapiens, read-out: ID50 (the source's name)
In short: (§4)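 Exponentially growing HeLa cells exposed to drug for 24 h, then plated at 50 cells/mL in drug-free medium. Colonies grown 7–10 days at 37 °C in humidified 95:5 air/CO₂, then scored. ID50 is the concentration giving 50% inhibition of colony growth.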

P388 = assay: Compound was evaluated for the growth inhibition of P388/S, cells.; type: functional, cell-based; conditions: Mus musculus
In short: (§5)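 Growth of P388/S cells, the routine screening line, and of the P388/ADR resistant subline measured after 48-h drug exposure. IC50 is the concentration giving 50% growth inhibition.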

L1210 [13] = assay: Compound was evaluated for the inhibition of DNA synthesis in leukemia L1210 cells; type: functional; conditions: Mus musculus, read-out: ED50 (the source's name); in short: as §2
Mus musculus = species: Mus musculus; assay: Compound was evaluated for the antitumor efficacy at optimal dose against P388 in mice; type: functional
In short: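 Mice given 10⁶ P388 leukemia cells ip on day 0, then dosed ip on day 1 at the optimal dose. Efficacy expressed as % T/C, the mean survival time of treated over control mice; ≥120% counts as active.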

[14] = Compound was evaluated for the percentage of hydrolysis product (aglycon) formed at pH of 7; type: ADME; conditions: pH 7; in short: as §1
P388/S = assay: Compound was evaluated for the growth inhibition of P388/S cells.; type: functional, cell-based; conditions: Mus musculus
In short: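 P388/S is the sensitive line routinely used in screening. Cells were exposed to drug for 48 h before IC50 was determined.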

[15] = Compound was evaluated for the percentage of hydrolysis product (aglycon) formed at pH of 4; type: ADME; conditions: pH 4; in short: as §1
[16] = Compound was evaluated for the percentage of hydrolysis of compound 2 formed at pH of 4; type: ADME; conditions: pH 4; in short: as §1
[17] = Compound was evaluated for the percentage of hydrolysis of compound 2 formed at pH of 7; type: ADME; conditions: pH 7; in short: as §1
[18] = Compound was evaluated for the percentage of hydrolysis product (aglycon) formed at pH of 2; type: ADME; conditions: pH 2; in short: as §1
[19] = Compound was evaluated for the percentage of hydrolysis of compound 2 formed at pH of 2; type: ADME; conditions: pH 2; in short: as §1
HeLa [20] = assay: as §3; type: functional; conditions: Homo sapiens, read-out: ID50 (the source's name); in short: as §4
[21] = Resistance index was measured as ratio of IC50 of P388/ADR to that of P388/S
[22] = Partition coefficient in octanol-phosphate buffer at pH 7.4; type: physicochemical
In short: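 Drug partitioned between octanol and phosphate buffer pH 7.4. Concentrations in each phase measured by UV absorbance; log P is the log of organic-phase over aqueous-phase concentration.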

P388/ADR = assay: Compound was evaluated for the growth inhibition of P388/ADR cells.; type: functional, cell-based; conditions: Mus musculus; in short: as §5

Row | Structure (SMILES) | Absorbance [1] | remaining at 22 h [3] | Absorbance [4] | Absorbance [6] | EC50 (L1210 [10]) | Change in Tm [11] | IC50 (P388) | EC50 (L1210 [13]) | T/C (Mus musculus) | further results
1 | COc1cccc2c1C(=O)c1c(O)c3c(c(O)c1C2=O)C[C@@](O)(C(=O)CO)C[C@@H]3OC1CC(N2CCOCC2)C(O)C(C)O1 (stereo partly specified) | 12% | 96% | 4% | 4% | – | – | – | – | – | Hydrolysis [2]: < 1%; remaining at 22 h [5]: 88%; Hydrolysis [7]: < 1%; remaining at 22 h [8]: 90%; Hydrolysis [9]: < 1%
2 | COc1cccc2c1C(=O)c1c(O)c3c(c(O)c1C2=O)C[C@@](O)(C(=O)CO)C[C@@H]3O[C@H]1C[C@H](N)[C@H](O)[C@H](C)O1 [DOXORUBICIN] | – | – | – | – | 580 nM | 12.8 | 68 nM | 1600 nM | 182% and 273% | IC50 (HeLa [12]): 0.019 µg/mL (≈ 0.035 µM)
3 | COc1cccc2c1C(=O)c1c(O)c3c(c(O)c1C2=O)C[C@@](O)(C(=O)CO)C[C@@H]3OC1CC(N2CCOCC2C#N)C(O)C(C)O1 (stereo partly specified) | 37% | 10% | 67% | 17% | 0.53 nM | 8.7 | – | 3 nM | 262% and 233% | Hydrolysis [14]: 0.3%; IC50 (P388/S): 0.16 nM; Hydrolysis [15]: 0.1%; Hydrolysis [16]: 8%; Hydrolysis [17]: 0.8%; Hydrolysis [18]: 8%; Hydrolysis [19]: 7%
4 | COc1cccc2c1C(=O)c1c(O)c3c(c(O)c1C2=O)C[C@@](O)(C(=O)CO)C[C@@H]3OC1CC2C(OC(CO)N2CCO)C(C)O1 (stereo partly specified) | – | – | – | – | 120 nM | – | – | 650 nM | – | –
5 | COc1cccc2c1C(=O)c1c(O)c3c(c(O)c1C2=O)C[C@@](O)(C(=O)CO)C[C@@H]3OC1CC(NCCO)C(O)C(C)O1 (stereo partly specified) | – | – | – | – | 810 nM | 10.7 | 230 nM | 5200 nM | 157% and 205% | IC50 (HeLa [20]): 0.031 µg/mL (≈ 0.0528 µM); Ratio [21]: 17; logD [22]: 0.19; IC50 (P388/ADR): 3900 nM
